From ChEMBL document CHEMBL1154411, “Determination of the primary target of a quinolone drug and the effect of quinolone resistance-conferring mutations by measuring quinolone sensitivity based on its mode of action” (Antimicrob Agents Chemother, 2007)
Calls of active or inactive are those of the source. The rule behind the calls is not given here.

Legend:
Escherichia coli [1] = experiment: Induction of Escherichia coli DNA gyrase-mediated negatively supercoiled Escherichia coli pBR322 DNA cleavage at 50 uM after 10 mins by gel electrophoresis
Outline: (§1)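 Negatively supercoiled pBR322 (300 ng) incubated with titrated topoisomerase (tetramer amounts) in 50 mM Tris-HCl pH 8, 10 mM MgCl2, 10 mM DTT, 50 μg/ml BSA, 1 mM ATP, 5 μg/ml tRNA, 10 min at 37°C, with or without 50 μM norfloxacin. Trapped by 1% SDS, then EDTA/proteinase K, extracted, and run on 1.2% agarose with ethidium bromide; activity is linear DNA per enzyme amount.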

[2] = biological target: T1, DNA gyrase (Staphylococcus aureus) (UniProt P0A0K8+P20831); experiment: Induction of Staphylococcus aureus DNA gyrase-mediated negatively supercoiled Escherichia coli pBR322 DNA cleavage at 50 uM after 10 mins by gel electrophoresis; format: protein-complex assay; outline: as §1
[3] = test system: T2, DNA topoisomerase 4 subunit A (Escherichia coli K-12), P0AFI2 [S80L]; experiment: (§2) Induction of Escherichia coli DNA topoisomerase 4-mediated negatively supercoiled Escherichia coli pBR322 DNA cleavage assessed as amount of linear DNA generated per unit amount of enzyme at 50 uM after 10 mins by gel electrophoresis; outline: as §1
T2 sequence (whole entry): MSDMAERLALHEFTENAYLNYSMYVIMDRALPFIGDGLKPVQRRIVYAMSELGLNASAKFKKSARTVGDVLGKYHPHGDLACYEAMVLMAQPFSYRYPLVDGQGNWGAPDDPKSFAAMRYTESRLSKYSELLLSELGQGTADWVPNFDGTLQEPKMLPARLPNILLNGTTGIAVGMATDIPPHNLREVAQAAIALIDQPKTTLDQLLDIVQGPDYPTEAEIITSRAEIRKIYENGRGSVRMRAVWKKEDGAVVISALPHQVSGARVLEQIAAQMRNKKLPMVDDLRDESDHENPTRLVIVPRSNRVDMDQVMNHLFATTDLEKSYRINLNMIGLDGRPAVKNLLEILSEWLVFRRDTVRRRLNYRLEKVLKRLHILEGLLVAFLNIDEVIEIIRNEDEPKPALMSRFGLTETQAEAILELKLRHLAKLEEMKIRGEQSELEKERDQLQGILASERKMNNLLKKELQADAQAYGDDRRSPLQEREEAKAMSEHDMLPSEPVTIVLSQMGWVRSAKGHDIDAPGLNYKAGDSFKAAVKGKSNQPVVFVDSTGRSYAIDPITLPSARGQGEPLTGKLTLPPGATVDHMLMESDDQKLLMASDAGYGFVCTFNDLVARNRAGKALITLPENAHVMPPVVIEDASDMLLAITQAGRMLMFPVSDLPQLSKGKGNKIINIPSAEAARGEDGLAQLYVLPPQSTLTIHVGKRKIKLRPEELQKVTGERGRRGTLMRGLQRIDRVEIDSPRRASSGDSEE

Escherichia coli [4] = experiment: as §2; outline: as §1
[5] = biological target: DNA gyrase (Escherichia coli) (UniProt P0AES6+P0AES4); experiment: Induction of Escherichia coli DNA gyrase-mediated negatively supercoiled Escherichia coli pBR322 DNA cleavage assessed as amount of linear DNA generated per unit amount of enzyme at 50 uM after 10 mins by gel electrophoresis; format: protein-complex assay; outline: as §1
Staphylococcus aureus [6] = experiment: Induction of Staphylococcus aureus DNA topoisomerase 4-mediated negatively supercoiled Escherichia coli pBR322 DNA cleavage assessed as amount of linear DNA generated per unit amount of enzyme at 50 uM after 10 mins by gel electrophoresis; outline: as §1
Escherichia coli [7] = experiment: Induction of Escherichia coli DNA gyrase-mediated Escherichia coli pBR322 DNA cleavage assessed as ratio of drug-induced DNA cleavage to spontaneous DNA cleavage at 50 uM after 10 mins by gel electrophoresis
Outline: (§3)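 Quinolone sensitivity is the ratio of specific cleavage activity with 50 μM norfloxacin to the activity without it. Both come from the same pBR322 cleavage reaction: 37°C for 10 min with 1 mM ATP, then SDS/proteinase K trapping, with linear DNA resolved on ethidium-stained 1.2% agarose gels.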

Escherichia coli [8] = experiment: Induction of Escherichia coli DNA topoisomerase 4-mediated Escherichia coli pBR322 DNA cleavage assessed as ratio of drug-induced DNA cleavage to spontaneous DNA cleavage at 50 uM after 10 mins by gel electrophoresis; outline: as §3
[9] = biological target: T1, DNA gyrase (Staphylococcus aureus); experiment: Induction of Staphylococcus aureus DNA gyrase-mediated Escherichia coli pBR322 DNA cleavage assessed as ratio of drug-induced DNA cleavage to spontaneous DNA cleavage at 50 uM after 10 mins by gel electrophoresis; format: protein-complex assay; outline: as §3
Staphylococcus aureus [10] = experiment: Induction of Staphylococcus aureus DNA topoisomerase 4-mediated Escherichia coli pBR322 DNA cleavage assessed as ratio of drug-induced DNA cleavage to spontaneous DNA cleavage at 50 uM after 10 mins by gel electrophoresis; outline: as §3
Escherichia coli [11] = experiment: Induction of Escherichia coli DNA topoisomerase 4 ParC […] mutant-mediated negatively supercoiled Escherichia coli pBR322 DNA cleavage assessed as amount of linear DNA generated per unit amount of enzyme at 50 uM after 10 mins by gel electrophoresis; outline: as §1
[12] = test system: T2, DNA topoisomerase 4 subunit A (Escherichia coli K-12), P0AFI2 [S80L]; experiment: Induction of Staphylococcus aureus DNA topoisomerase 4 ParC S80L mutant-mediated Escherichia coli pBR322 DNA cleavage assessed as ratio of drug-induced DNA cleavage to spontaneous DNA cleavage at 50 uM after 10 mins by gel electrophoresis
Escherichia coli [13] = experiment: Sensitivity ratio for induction of Escherichia coli DNA topoisomerase 4 over DNA gyrase-mediated negatively supercoiled Escherichia coli pBR322 DNA cleavage
Staphylococcus aureus [14] = experiment: Sensitivity ratio for induction of Staphylococcus aureus DNA topoisomerase 4 over DNA gyrase-mediated negatively supercoiled Escherichia coli pBR322 DNA cleavage
Escherichia coli [15] = experiment: Induction of Escherichia coli DNA topoisomerase 4-mediated negatively supercoiled Escherichia coli pBR322 DNA cleavage at 50 uM after 10 mins by gel electrophoresis; outline: as §1
Staphylococcus aureus [16] = experiment: Induction of Staphylococcus aureus DNA topoisomerase 4-mediated negatively supercoiled Escherichia coli pBR322 DNA cleavage at 50 uM after 10 mins by gel electrophoresis; outline: as §1

T1 sequence (P0A0K8 2-644 limits assumed): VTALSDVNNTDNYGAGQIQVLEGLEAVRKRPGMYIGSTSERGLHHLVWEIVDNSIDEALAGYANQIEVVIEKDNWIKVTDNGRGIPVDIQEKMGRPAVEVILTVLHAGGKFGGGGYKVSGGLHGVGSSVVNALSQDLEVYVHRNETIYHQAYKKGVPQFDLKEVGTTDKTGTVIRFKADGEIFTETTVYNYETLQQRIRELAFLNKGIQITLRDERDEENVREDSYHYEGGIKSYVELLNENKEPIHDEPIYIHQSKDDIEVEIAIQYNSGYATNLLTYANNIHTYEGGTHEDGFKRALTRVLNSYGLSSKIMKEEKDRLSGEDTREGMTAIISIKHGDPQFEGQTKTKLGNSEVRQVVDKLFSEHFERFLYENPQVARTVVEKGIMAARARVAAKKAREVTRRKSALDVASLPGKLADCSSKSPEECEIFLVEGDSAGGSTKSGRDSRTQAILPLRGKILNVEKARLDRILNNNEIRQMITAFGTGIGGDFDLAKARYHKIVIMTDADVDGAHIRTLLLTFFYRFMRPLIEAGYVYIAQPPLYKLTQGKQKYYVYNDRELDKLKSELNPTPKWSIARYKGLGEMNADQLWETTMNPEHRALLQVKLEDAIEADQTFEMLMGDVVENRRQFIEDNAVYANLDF
T1 sequence (P20831 whole entry partner): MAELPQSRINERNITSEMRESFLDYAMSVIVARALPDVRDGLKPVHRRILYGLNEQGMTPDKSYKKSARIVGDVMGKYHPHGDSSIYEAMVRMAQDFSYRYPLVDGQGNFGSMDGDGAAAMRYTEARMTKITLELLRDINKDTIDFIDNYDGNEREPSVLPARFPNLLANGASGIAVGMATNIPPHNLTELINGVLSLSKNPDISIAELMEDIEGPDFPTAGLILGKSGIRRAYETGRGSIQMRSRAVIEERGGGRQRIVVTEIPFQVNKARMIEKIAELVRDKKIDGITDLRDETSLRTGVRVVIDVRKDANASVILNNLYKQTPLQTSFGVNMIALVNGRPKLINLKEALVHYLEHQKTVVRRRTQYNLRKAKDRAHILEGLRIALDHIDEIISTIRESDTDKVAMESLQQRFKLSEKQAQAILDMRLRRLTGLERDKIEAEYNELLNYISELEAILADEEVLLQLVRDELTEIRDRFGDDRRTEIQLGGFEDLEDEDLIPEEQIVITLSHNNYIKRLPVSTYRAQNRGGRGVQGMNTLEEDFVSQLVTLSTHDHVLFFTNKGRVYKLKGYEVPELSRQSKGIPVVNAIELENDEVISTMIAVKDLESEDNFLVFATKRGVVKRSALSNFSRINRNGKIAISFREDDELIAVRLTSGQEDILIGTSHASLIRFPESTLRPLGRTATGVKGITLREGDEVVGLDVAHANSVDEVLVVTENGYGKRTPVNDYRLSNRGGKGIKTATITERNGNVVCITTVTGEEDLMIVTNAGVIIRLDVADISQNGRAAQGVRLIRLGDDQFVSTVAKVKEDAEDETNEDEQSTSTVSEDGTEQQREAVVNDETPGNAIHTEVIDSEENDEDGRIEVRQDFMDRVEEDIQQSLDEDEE

With `CCn1cc(C(=O)O)c(=O)c2cc(F)c(N3CCNCC3)cc21` as the compound, how does the Activity (Escherichia coli [1]) read?
Its Activity is “Active”.

What about the Activity [2] of the same compound?
The Activity was “Active”.

And the Activity [3]?
The Activity was 0.49 ng.

And the Activity (Escherichia coli [4])?
Its Activity is 0.53 ng.

And the Activity [5]?
The Activity was 0.39 ng.

And the Activity (Staphylococcus aureus [6])?
The Activity was 0.42 ng.

What about the Ratio (Escherichia coli [7]) of the same compound?
Its Ratio is 68.4.

And the Ratio (Escherichia coli [8])?
The Ratio was 3.79.

What about the Ratio [9] of the same compound?
Its Ratio is 10.

And the Ratio (Staphylococcus aureus [10])?
The Ratio was 24.7.

What about the Activity (Escherichia coli [11]) of the same compound?
Its Activity is 0.17 ng.

And the Ratio [12]?
Its Ratio is 1.96.

What about the Ratio (Escherichia coli [13]) of the same compound?
Its Ratio is 18.

What about the Ratio (Staphylococcus aureus [14]) of the same compound?
The Ratio was 2.5.

What about the Activity (Escherichia coli [15]) of the same compound?
The Activity was “Active”.

And the Activity (Staphylococcus aureus [16])?
Its Activity is “Active”.
